# Paper PMC3942533 (Journal of medicinal chemistry, 2013)
# Structures can show the parent of a compound that is named as a salt. Where two headings read alike, the source gives them in different places.
# Experiments:
# mouse hot plate = test: Hot plate antinociception test; assay type: in vivo; conditions: mice, icv 0.6 nmol, 30 and 45 min after administration
# Procedure, shortened: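 Mice received the test compound locally (icv, 0.6 nmol) or systemically (iv, 3000 nmol) and were assessed on the hot plate, with morphine as a reference. Antinociception expressed as % MPE over time and reported as mean ± SEM. Compared with vehicle-treated animals by two-way ANOVA and Bonferroni post hoc tests; significance P < 0.05.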
# [1] = Enzymatic stability in human plasma; assay type: in vitro ADME; conditions: 37 °C, compared with Biphalin
# Procedure, shortened: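 Test compound incubated in human plasma at 37 °C, with stability followed as a curve over time. Three independent experiments (n = 3), reported as mean ± SEM. Groups compared by two-way ANOVA with Bonferroni post hoc comparisons.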
# [2] = tested on: guinea pig ileum/longitudinal muscle myenteric plexus (μ); test: GPI isolated tissue bioassay; assay type: biochemical; conditions: for IC50: read-out: GPI (μ) IC50, 50% inhibition of muscle contraction, n = 4, ±SEM
# mouse vas deferens (δ) [3] = test: MVD isolated tissue bioassay; assay type: biochemical; conditions: read-out: MVD (δ) IC50; 50% inhibition of muscle contraction, n = 4, ±SEM
# mouse vas deferens (δ) [4] = conditions: read-out: MVD (δ) IC50; ±SEM; ref [1b] and [13]; cited from earlier work
# [5] = tested on: guinea pig ileum/longitudinal muscle myenteric plexus (μ); conditions: read-out: GPI (μ) IC50; ±SEM; ref [1b] and [13]; cited from earlier work
compound,measurement,setting,value
"C[C@@H](NC(=O)[C@@H](N)Cc1ccc(O)cc1)C(=O)NCC(=O)N[C@H](CC(=O)NNC(=O)C[C@H](Cc1ccccc1)NC(=O)CNC(=O)[C@@H](C)NC(=O)[C@@H](N)Cc1ccc(O)cc1)Cc1ccccc1 [Compound 1, 2 TFA·(Tyr-D-Ala-Gly-hβ^3Phe-NH)2]",MPE (antinociceptive effect),mouse hot plate,100%
same,"enzymatic stability, remaining parent compound versus time",[1],increased stability
same,IC50,[2],50 ± 6.5 nM
same,IC50,mouse vas deferens (δ) [3],33 ± 9.4 nM
Biphalin [Bph],IC50,mouse vas deferens (δ) [4],2.7 ± 1.5 nM
same,IC50,[5],8.8 ± 0.3 nM
"C[C@@H](NC(=O)C[C@@H](N)Cc1ccc(O)cc1)C(=O)NCC(=O)N[C@@H](Cc1ccccc1)C(=O)NNC(=O)[C@H](Cc1ccccc1)NC(=O)CNC(=O)[C@@H](C)NC(=O)C[C@@H](N)Cc1ccc(O)cc1 [Compound 4, 2 TFA·(hβ^3Tyr-D-Ala-Gly-Phe-NH)2]",IC50,[2],670 ± 139 nM
same,IC50,mouse vas deferens (δ) [3],710 ± 97 nM
"C[C@@H](NC(=O)[C@@H](N)Cc1ccc(O)cc1)C(=O)NCCC(=O)N[C@@H](Cc1ccccc1)C(=O)NNC(=O)[C@H](Cc1ccccc1)NC(=O)CCNC(=O)[C@@H](C)NC(=O)[C@@H](N)Cc1ccc(O)cc1 [Compound 2, 2 TFA·(Tyr-D-Ala-βAla-Phe-NH)2]",GPI (μ) inhibition at fixed concentration,[2]; at 1 μM,9.2% at 1 μM
same,IC50 (GPI)/IC50 (MVD),[2]; ratio,>0.75
same,IC50,mouse vas deferens (δ) [3],1300 ± 221 nM
